Measured values: ChEMBL document CHEMBL1938276, “Design and synthesis of 2-heterocyclyl-3-arylthio-1H-indoles as potent tubulin polymerization and cell growth inhibitors with improved metabolic stability” (J Med Chem, 2011)
One block for each compound: values may come before it. Active and inactive are the calls of the source. The rule behind the calls is not given here.

What was measured:
[1] = Cmax in nude CD-1 mouse at 5 mg/kg, iv by UPLC analysis; format: ADME, organism-based; set-up: dose 5 mg/kg, route intravenous; conditions: in vivo
In short: (§1)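 Male nude CD-1 mice, 4 weeks old; single iv rapid bolus 5 mg/kg in 3% DMSO + 30% PEG400 + 0.9% NaCl, or oral gavage 15 mg/kg in 5% DMSO + 20% PEG400 + water. Blood sampled at multiple times after dosing; plasma proteins precipitated, samples stored at −80 °C, quantified by UPLC-ESI triple-quadrupole MS/MS.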

[2] = AUC ( 0 to infinity) in nude CD-1 mouse at 5 mg/kg, iv by UPLC analysis; format: ADME, organism-based; set-up: time infinity, dose 5 mg/kg, route intravenous; conditions: plasma; in short: as §1
Mus musculus [3] = assay: Volume of distribution at steady state in nude CD-1 mouse at 5 mg/kg, iv and 15 mg/kg, po by UPLC analysis; format: ADME, organism-based; conditions: in vivo; in short: as §1
[4] = Cmax in nude CD-1 mouse at 15 mg/kg, po by UPLC analysis; format: ADME, organism-based; set-up: dose 15 mg/kg, route oral; conditions: in vivo; in short: as §1
[5] = Tmax in nude CD-1 mouse at 15 mg/kg, po by UPLC analysis; format: ADME, organism-based; set-up: dose 15 mg/kg, route oral; conditions: in vivo; in short: as §1
[6] = AUC ( 0 to infinity) in nude CD-1 mouse at 15 mg/kg, po by UPLC analysis; format: ADME, organism-based; set-up: time infinity, dose 15 mg/kg, route oral; conditions: plasma; in short: as §1
Mus musculus [7] = assay: Oral bioavailability in nude CD-1 mouse at 15 mg/kg by UPLC analysis; format: ADME, organism-based; conditions: in vivo; in short: as §1
HT-29 = assay: Antiproliferative activity against human HT-29 cells assessed as growth inhibition after 48 hrs by MTT assay; format: functional, cell-based; conditions: HT-29, 48 h
A549 = assay: Antiproliferative activity against human A549 cells assessed as growth inhibition after 48 hrs by MTT assay; conditions: A549, 48 h
[8] = Growth inhibition of human HSMC cells after 48 hrs by MTT assay; format: cell-based
A10 = assay: Growth inhibition of rat A10 cells after 48 hrs by MTT assay; format: cell-based; conditions: A10, 48 h
[9] = Growth inhibition of potorous tridactylus PtK2 cells after 48 hrs by MTT assay; format: cell-based; conditions: PtK2, 48 h
HUVEC = assay: Growth inhibition of HUVEC cells after 48 hrs by MTT assay; format: cell-based; conditions: Homo sapiens
HeLa [10] = assay: Cell cycle arrest in human HeLa cells assessed as accumulation at G2/M phase at 20 nM after 24 hrs by propidium iodide staining based flow cytometry analysis (reference value: 0.10 %); format: functional
HeLa [11] = assay: Induction of mitotic arrest in human HeLa cells assessed as accumulation at G2/M phase at 2 to 20 nM after 24 hrs by flow cytometry analysis relative to control; format: functional, cell-based
HeLa [12] = assay: Induction apoptosis in human HeLa cells at 10 nM after 24 hrs by Annexin V-based flow cytometry analysis; format: functional, cell-based
HeLa [13] = assay: Induction apoptosis in human HeLa cells at 20 nM after 24 hrs by Annexin V-based flow cytometry analysis; format: functional, cell-based
HeLa [14] = assay: Induction apoptosis in human HeLa cells assessed as caspase -3 activity at 100 nM after 24 hrs by single-cell immunofluorescence assay; format: functional, cell-based
HeLa [15] = assay: Induction apoptosis in human HeLa cells at 20 nM after 24 hrs by Annexin V-based flow cytometry analysis
Liver microsomes = assay: Metabolic stability in human liver microsomes assessed as compound remaining after 30 mins by LC-MS/MS analysis; format: ADME, Microsome; conditions: 0.5 h
In short: (§2)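 Compound at 1 μM final, in duplicate, preincubated 10 min at 37 °C with liver microsomes (0.5 mg/mL final) in potassium phosphate buffer pH 7.4 with 3 mM MgCl2; started with NADP/glucose-6-phosphate/G6P dehydrogenase. Samples taken 0–30 min, quenched in acetonitrile, quantified by LC-MS/MS; percent remaining at 30 min versus time zero peak area; no-cofactor control included.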

Liver = assay: Metabolic stability in mouse liver microsomes assessed as compound remaining after 30 mins by LC-Ms/Ms analysis; format: ADME, Microsome; conditions: 0.5 h; in short: as §2
OVCAR-8 = assay: cells; conditions: Homo sapiens, OVCAR-8, 96 h
[16] = Growth inhibition of doxorubicin-resistant human NCI-ADR-RES cells overexpressing P-glycoprotein after 96 hrs; format: functional, cell-based

Cmax [1]: 35.7 ng/mL
AUC(0-inf) [2]: 2910 ng·h/mL
Vdss (Mus musculus [3]): 1.59 L/kg
Cmax [4]: 1340 ng/mL
Tmax [5]: 2 h
AUC(0-inf) [6]: 9720 ng·h/mL
F (Mus musculus [7]): 110%
Structure (SMILES): COc1cc(Sc2c(-c3cc[nH]c3)[nH]c3ccccc23)cc(OC)c1OC

Structure (SMILES): COc1ccc(/C=C\c2cc(OC)c(OC)c(OC)c2)cc1O [COMBRETASTATIN A4]
IC50 (HT-29): > 10000 nM
IC50 (A549): > 10000 nM
IC50 [8]: 5 nM
IC50 (A10): 1 nM
IC50 [9]: 3 nM
IC50 (HUVEC): 1 nM
Activity (HeLa [10]): 80%
Activity (HeLa [11]): Active
Activity (HeLa [12]): Active
Activity (HeLa [13]): Active
Activity (HeLa [14]): Active
Activity (HeLa [15]): Active

Stability (Liver microsomes): 6.6%
Stability (Liver): 0.07%
Structure (SMILES): CCOc1ccc2ccc(=O)oc2c1 [ETHOXYCOUMARIN]

IC50 (OVCAR-8): 2 nM
Structure (SMILES): CC(=O)O[C@H]1C(=O)[C@@]2(C)[C@H]([C@H](OC(=O)c3ccccc3)[C@]3(O)C[C@H](OC(=O)[C@H](O)[C@@H](NC(=O)c4ccccc4)c4ccccc4)C(C)=C1C3(C)C)[C@]1(OC(C)=O)CO[C@@H]1C[C@@H]2O [PACLITAXEL]

Structure (SMILES): CC[C@]1(O)C[C@@H]2CN(CCc3c([nH]c4ccccc34)[C@@](C(=O)OC)(c3cc4c(cc3OC)N(C)[C@H]3[C@@](O)(C(=O)OC)[C@H](OC(C)=O)[C@]5(CC)C=CCN6CC[C@]43[C@@H]65)C2)C1 [VINBLASTINE]
Activity (HeLa [10]): 80%
Activity (HeLa [11]): Active
Activity (HeLa [12]): Active
Activity (HeLa [13]): Active
Activity (HeLa [14]): Active
IC50 (OVCAR-8): 15 nM
Activity (HeLa [15]): Active

Structure (SMILES): CCC1=C[C@@H]2CN(C1)Cc1c([nH]c3ccccc13)[C@@](C(=O)OC)(c1cc3c(cc1OC)N(C)[C@H]1[C@@](O)(C(=O)OC)[C@H](OC(C)=O)[C@]4(CC)C=CCN5CC[C@]31[C@@H]54)C2 [VINORELBINE]
IC50 [16]: 5000 nM
